Source: article PMC7003992 (Journal of medicinal chemistry, 2019)
Like-named read-outs stand apart in the source and are kept apart here.

What was measured:
NTR1 [1] = biological target: T1, NTR1 (Homo sapiens, UniProt P30989); assay: β-Arrestin2-GFP NTR1 high content assay; type: cell-based
Target sequence in this assay (P30989 whole entry, species assumed): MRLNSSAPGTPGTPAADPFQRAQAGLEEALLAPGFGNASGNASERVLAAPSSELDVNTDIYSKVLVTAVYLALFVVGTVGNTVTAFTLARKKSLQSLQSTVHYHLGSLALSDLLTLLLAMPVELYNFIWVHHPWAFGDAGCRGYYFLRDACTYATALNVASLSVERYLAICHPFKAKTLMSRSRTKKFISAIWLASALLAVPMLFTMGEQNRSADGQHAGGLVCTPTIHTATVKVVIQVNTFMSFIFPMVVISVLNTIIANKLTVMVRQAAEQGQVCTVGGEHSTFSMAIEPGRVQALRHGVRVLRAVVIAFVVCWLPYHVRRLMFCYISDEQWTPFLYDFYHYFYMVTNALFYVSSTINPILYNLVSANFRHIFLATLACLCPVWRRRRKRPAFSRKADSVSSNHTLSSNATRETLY

NTR1 [2] = biological target: T1, NTR1; conditions: cited from earlier work
Target sequence in this assay (P30989 whole entry, species assumed): as above

NTR1 [3] = biological target: T1, NTR1; assay: Ca2+ flux assay; type: cell-based
Target sequence in this assay (P30989 whole entry, species assumed): as above

NTR2 [4] = biological target: T2, NTR2 (Homo sapiens, UniProt O95665); assay: [125I]-NT radioligand binding to cell membranes; conditions: [125I]-NT 0.02 nM
Target sequence in this assay (O95665 whole entry): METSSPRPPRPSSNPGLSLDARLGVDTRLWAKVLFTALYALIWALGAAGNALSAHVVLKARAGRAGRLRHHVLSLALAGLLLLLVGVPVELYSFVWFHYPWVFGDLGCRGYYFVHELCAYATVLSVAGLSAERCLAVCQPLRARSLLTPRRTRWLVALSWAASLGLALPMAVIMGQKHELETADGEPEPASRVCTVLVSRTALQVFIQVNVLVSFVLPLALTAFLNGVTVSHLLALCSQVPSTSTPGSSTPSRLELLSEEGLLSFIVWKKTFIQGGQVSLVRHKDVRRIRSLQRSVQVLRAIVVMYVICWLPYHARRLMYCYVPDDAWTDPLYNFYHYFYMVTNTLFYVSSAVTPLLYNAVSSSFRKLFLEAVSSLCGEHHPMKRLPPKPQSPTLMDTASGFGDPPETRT

K-opioid = K-opioid (Homo sapiens, UniProt P41145); assay: GPCR cross reactivity, high-content assay format; type: cell-based
NTR1 [5] = biological target: T1, NTR1; assay: [125I]-NT radioligand binding to cell membranes; conditions: [125I]-NT 0.02 nM, increasing concentrations of compound
Target sequence in this assay (P30989 whole entry): as the sequence (P30989 whole entry, species assumed) above

[6] = system: dopamine transporter knockout (DAT−/−) mice; assay: Open field locomotor activity in dopamine transporter knockout mice; type: in vivo, mouse; conditions: 2 hr post-treatment
In short: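 Male and female DAT KO mice on a C57BL/6J background, 12–24 wk, 18–30 g, age- and sex-matched, randomised, tested early in the light cycle. After 30 min open-field acclimation, dosed at 10 ml/kg i.p. (vehicle 4% DMSO in saline) or p.o. as HCl salt in distilled water (after 5 daily water-gavage habituations). Infrared beam-break horizontal distance in 5-min bins; total summed 30–150 min.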

mouse NTR = mouse NTR (Mus musculus, UniProt O88319); assay: [125I]-NT radioligand binding to cell membranes; conditions: [125I]-NT 0.02 nM
[7] = Adverse effects in dosed animals; type: in vivo; conditions: animals dosed in the DAT knockout mouse study
NTR2 [8] = biological target: T2, NTR2; assay: NTR2 counterscreen, same high-content β-arrestin format; type: cell-based; conditions: high-content assay format
Target sequence in this assay (O95665 whole entry, species assumed): as the sequence (O95665 whole entry) above

GPR55 = GPR55 (Homo sapiens, UniProt Q9Y2T6); assay: GPCR cross reactivity, high-content assay format; type: cell-based
GPR35 = GPR35 (Homo sapiens, UniProt Q9HC97); assay: GPCR cross reactivity, high-content assay format; type: cell-based
Chain of GPR35 (Q9HC97 whole entry, species assumed): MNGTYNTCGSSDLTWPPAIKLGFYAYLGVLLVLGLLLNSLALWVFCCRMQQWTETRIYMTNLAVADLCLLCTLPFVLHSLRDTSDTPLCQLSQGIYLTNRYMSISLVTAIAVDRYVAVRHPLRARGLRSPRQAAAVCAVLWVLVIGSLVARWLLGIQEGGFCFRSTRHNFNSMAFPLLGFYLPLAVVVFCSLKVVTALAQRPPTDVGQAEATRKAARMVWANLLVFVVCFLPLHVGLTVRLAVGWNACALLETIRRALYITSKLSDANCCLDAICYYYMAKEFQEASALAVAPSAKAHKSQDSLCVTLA

Chain of GPR55 (Q9Y2T6 whole entry, species assumed): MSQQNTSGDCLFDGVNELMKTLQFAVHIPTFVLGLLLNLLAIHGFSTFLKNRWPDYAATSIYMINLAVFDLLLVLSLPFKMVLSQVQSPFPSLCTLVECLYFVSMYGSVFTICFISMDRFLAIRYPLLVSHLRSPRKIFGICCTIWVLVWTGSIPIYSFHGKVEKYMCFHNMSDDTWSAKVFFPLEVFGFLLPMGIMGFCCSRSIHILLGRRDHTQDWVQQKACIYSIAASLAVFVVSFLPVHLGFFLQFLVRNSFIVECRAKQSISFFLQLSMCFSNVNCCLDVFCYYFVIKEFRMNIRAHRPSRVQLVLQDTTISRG
Chain of mouse NTR (O88319 whole entry): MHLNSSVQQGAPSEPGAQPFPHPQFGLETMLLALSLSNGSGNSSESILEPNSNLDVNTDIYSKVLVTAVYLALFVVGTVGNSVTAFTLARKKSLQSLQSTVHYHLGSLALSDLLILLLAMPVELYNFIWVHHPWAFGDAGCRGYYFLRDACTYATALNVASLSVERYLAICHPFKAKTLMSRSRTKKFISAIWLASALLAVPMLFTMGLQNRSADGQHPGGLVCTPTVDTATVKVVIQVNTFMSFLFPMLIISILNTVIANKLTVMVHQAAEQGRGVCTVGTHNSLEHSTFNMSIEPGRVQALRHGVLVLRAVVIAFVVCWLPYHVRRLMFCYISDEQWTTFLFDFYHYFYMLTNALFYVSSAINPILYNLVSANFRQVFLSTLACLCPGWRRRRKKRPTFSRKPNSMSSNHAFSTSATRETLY
Chain of K-opioid (P41145 whole entry): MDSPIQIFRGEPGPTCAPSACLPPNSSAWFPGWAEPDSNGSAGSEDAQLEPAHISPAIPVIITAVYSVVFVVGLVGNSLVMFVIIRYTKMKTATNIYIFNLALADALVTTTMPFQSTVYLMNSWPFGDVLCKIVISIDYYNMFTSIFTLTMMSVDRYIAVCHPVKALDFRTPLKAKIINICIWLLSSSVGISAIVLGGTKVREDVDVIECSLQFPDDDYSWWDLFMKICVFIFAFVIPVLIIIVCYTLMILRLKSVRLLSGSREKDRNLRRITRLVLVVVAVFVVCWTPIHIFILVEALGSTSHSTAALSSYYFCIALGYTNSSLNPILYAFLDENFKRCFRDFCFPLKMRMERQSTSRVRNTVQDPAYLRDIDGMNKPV

With `COc1cc2nc(C3CC3)nc(C3CCN(c4ccccc4OC)CC3)c2cc1OC` [19a] the “EC50 (β-Arrestin2-GFP NTR1 potency)” value (NTR1 [1]; relative to the EC100 (100 nM) of the NT(8–13) peptide control, average ± SEM (n=4 unless otherwise noted in parentheses)) was “not active”.
In the case of `COc1cc2nc(C3CC3)nc(N3CCN(c4ccccc4OC)CC3)c2cc1OC` [compound 7], the Emax (NTR1 [1]) is given as 100% and the “activity in Ca2+ flux assay, compound alone” value (NTR1 [2]) is given as “no activity”.
In the case of `COc1ccccc1C1CCN(c2nc(C3(F)CC3)nc3ccc(N(C)CCO)cc23)CC1` [compound 18, 2-({2-(1-Fluoro-cyclopropyl)-4-[4-(2-methoxy-phenyl)-piperidin-1-yl]-quinazolin-6-yl}-methyl-amino)-ethanol], the “activity in Ca2+ flux assay, compound alone” value (NTR1 [3]; compound alone, without NT) is reported as “no activity”, the “shift of the NT EC50 in the Ca2+ flux assay” value (NTR1 [3]; rightward shift in the presence of 2.15 μM compound) is reported as > 30 fold and the “enhancement of neurotensin peptide binding” value (“enhancement” for short) (NTR2 [4]) is reported as “but not human NTR2”. The cross reactivity (K-opioid) was “no cross reactivity”, the “enhancement” value (NTR1 [5]) was “significant enhancement” and the “effect on the potency of NT in the NTR1 high-content (β-arrestin2-GFP) assay” value (NTR1 [1]; 18 (SBI-553) 0.5−356 nM) was “no effect”. The “effect on basal hyperlocomotion” value ([6]; IP dosing, 12 mg/kg) was “attenuated hyperlocomotion”, the “effect on basal hyperlocomotion” value ([6]; PO dosing, 10, 30 or 100 mg/kg as the HCl salt) was “attenuated hyperlocomotion” and the “enhancement” value (mouse NTR) was “significant enhancement”. The “adverse effects in dosed animals” value [7] was “did not show any adverse effects”, the cross reactivity (NTR2 [8]) was “no cross reactivity” and the cross reactivity (GPR55) was “no cross reactivity”. For the same compound, the cross reactivity (GPR35) was “no cross reactivity”.
